Test results from ChEMBL document CHEMBL1142297, “2,6-Diaryl-4-phenacylaminopyrimidines as potent and selective adenosine A(2A) antagonists with reduced hERG liability” (Bioorg Med Chem Lett, 2008).
Converted amounts (≈) assume the structure as drawn.

Columns and labels:
Homo sapiens = species: Homo sapiens; assay: Selectivity for human adenosine A2A receptor over human adenosine A1 receptor
In short: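 Ki ratio from radioligand displacement in HEK293 cells expressing human receptors. A2A uses [3H]-ZM241385 and A1 uses [3H]-DPCPX. A standard antagonist is included on each plate. Geometric means of 3–6 independent experiments, SD ≤20%.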

Adenosine receptor A2a [1] = molecular target: T1, Adenosine receptor A2a (Homo sapiens, UniProt P29274); assay: Displacement of [3H]ZM241385 from human adenosine A2A receptor expressed in HEK293 cells; format: cell-based
Cytochrome P450 2D6 = Cytochrome P450 2D6 (Homo sapiens, UniProt P10635); assay: Inhibition of CYP2D6; format: ADME
In short: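 Recombinant CYP2D6 in microsomes from transfected cells, with the fluorescent substrate AMMC; quinidine as positive control. IC50 determined; compounds with IC50 < 30 μM assayed in two or three experiments.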

Cytochrome P450 3A4 = Cytochrome P450 3A4 (Homo sapiens, UniProt P08684); assay: Inhibition of CYP3A4; format: ADME
In short: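 Recombinant CYP3A4 in microsomes from transfected cells expressing only that isoform, with the fluorescent substrate BFC; ketoconazole as positive control. IC50 determined; compounds with IC50 < 30 µM run in two or three experiments.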

[2] = Metabolic stability in human liver microsomes; format: ADME, Microsome
[3] = Solubility in buffer solution at pH 2; format: physicochemical
In short: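 About 1 mg of solid is weighed into pH 2.00 buffer solution, sonicated 10 min, shaken overnight and centrifuged. The supernatant is quantified by HPLC against a standard curve of known dilutions of authentic sample.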

[4] = molecular target: Voltage-gated inwardly rectifying potassium channel KCNH2 (Homo sapiens, UniProt Q12809); assay: Inhibition of human ERG expressed in HEK cells assessed as effect on electric current by patch clamp assay; format: cell-based, HEK293
In short: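 hERG potassium current was recorded by patch clamp in a HEK cell line stably carrying hERG. Each compound was applied at six concentrations (0.1 nM, 1 nM, 10 nM, 100 nM, 1 μM, 10 μM), and its effect on current was read at the end of a 5-min application. Cisapride (30 nM) served as positive control.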

Adenosine receptor A2a [5] = molecular target: T1, Adenosine receptor A2a; assay: Antagonist activity at human adenosine A2A receptor expressed in HEK293 cells by cAMP assay; format: functional, cell-based

T1 sequence (P29274 whole entry): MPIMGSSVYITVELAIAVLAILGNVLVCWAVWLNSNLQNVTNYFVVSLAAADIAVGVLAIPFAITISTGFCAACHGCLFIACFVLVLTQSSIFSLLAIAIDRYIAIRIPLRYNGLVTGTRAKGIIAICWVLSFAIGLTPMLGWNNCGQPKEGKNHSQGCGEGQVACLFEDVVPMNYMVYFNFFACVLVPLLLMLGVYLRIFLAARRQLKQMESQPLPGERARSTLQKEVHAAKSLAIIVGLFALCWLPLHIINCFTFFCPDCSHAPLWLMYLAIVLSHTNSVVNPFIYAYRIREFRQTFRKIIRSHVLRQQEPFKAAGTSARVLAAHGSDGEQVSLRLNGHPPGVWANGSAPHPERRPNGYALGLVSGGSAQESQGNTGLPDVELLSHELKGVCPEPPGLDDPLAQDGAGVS
Chain of Cytochrome P450 3A4 (P08684 whole entry, canonical isoform): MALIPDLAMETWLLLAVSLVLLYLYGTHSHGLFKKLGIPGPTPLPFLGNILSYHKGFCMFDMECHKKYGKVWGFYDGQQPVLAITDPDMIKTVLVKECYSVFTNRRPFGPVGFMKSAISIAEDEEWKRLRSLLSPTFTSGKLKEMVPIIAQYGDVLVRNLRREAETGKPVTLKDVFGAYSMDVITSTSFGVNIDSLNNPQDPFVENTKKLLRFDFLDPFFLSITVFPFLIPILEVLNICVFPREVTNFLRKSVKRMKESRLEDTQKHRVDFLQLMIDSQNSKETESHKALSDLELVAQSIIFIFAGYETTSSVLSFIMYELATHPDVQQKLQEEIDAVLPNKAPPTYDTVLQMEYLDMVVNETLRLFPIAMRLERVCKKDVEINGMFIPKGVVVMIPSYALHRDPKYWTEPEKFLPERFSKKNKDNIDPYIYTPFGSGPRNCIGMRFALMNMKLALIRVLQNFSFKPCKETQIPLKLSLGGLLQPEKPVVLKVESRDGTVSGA
Chain of Cytochrome P450 2D6 (P10635 whole entry): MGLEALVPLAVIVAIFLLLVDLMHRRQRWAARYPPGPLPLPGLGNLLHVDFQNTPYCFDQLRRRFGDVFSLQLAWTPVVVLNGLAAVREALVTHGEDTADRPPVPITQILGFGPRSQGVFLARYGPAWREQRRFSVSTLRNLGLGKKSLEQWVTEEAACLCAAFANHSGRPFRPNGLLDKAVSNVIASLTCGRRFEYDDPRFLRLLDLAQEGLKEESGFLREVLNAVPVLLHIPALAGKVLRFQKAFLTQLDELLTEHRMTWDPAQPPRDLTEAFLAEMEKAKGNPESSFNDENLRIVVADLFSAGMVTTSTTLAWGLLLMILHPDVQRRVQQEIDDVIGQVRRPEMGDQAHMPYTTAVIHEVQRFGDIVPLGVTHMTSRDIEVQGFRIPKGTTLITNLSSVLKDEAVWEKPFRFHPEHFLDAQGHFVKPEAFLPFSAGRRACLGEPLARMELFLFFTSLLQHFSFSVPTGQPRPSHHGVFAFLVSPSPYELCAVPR
Chain of Voltage-gated inwardly rectifying potassium channel KCNH2 (Q12809 whole entry): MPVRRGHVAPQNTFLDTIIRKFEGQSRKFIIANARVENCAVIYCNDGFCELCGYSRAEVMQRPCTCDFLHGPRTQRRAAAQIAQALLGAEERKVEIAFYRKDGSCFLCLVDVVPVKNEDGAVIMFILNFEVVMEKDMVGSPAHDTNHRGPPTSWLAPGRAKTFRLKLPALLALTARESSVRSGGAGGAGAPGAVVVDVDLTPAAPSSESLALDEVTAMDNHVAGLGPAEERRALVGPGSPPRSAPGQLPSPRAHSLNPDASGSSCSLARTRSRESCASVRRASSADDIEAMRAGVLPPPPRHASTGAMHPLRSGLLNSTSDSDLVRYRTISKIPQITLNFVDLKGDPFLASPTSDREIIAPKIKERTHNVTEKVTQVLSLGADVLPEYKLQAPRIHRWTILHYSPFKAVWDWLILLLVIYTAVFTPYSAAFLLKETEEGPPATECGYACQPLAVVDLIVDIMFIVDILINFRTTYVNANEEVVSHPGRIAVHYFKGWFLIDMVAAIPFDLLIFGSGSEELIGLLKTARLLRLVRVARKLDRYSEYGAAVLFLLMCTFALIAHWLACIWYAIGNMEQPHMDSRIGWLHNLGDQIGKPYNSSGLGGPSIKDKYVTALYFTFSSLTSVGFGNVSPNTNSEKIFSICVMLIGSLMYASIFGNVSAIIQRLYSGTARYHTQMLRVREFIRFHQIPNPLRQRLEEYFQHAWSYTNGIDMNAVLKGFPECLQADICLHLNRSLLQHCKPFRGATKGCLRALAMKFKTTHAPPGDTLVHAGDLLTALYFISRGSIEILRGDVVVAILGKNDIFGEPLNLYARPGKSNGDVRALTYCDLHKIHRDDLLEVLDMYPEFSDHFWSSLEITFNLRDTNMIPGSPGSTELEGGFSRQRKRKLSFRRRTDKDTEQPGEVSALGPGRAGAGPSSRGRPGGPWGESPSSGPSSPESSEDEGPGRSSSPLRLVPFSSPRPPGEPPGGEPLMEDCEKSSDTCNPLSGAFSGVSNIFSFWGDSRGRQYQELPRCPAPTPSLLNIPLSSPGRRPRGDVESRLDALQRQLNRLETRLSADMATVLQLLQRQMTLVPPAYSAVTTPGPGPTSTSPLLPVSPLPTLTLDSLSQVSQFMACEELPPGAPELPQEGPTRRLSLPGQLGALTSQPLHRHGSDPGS

SMILES | Selectivity ratio (Homo sapiens) | Ki (Adenosine receptor A2a [1]) [nM] | IC50 (Cytochrome P450 3A4) [µM] | also measured
Cc1cc(C)n(-c2cc(NC(=O)Cc3ccc(F)c(F)c3)nc(-c3ccc(C)o3)n2)n1 | 152 | 5 | – | –
Cc1cc(C)n(-c2cc(NC(=O)Cc3ccc(CN4CCOCC4)cc3)nc(-c3ccc(C)o3)n2)n1 | 179 | 0.8 | – | –
COc1ccc(CC(=O)Nc2cc(-n3nc(C)cc3C)nc(-c3ccc(C)o3)n2)cc1F | 129 | 3 | – | –
Cc1cc(C)n(-c2cc(NC(=O)Cc3cc(F)cc(F)c3)nc(-c3ccc(C)o3)n2)n1 | 126 | 5 | – | –
COc1cc(CC(=O)Nc2cc(-n3nc(C)cc3C)nc(-c3ccc(C)o3)n2)cc(OC)c1 | 487 | 2 | > 5 | IC50 (Cytochrome P450 2D6): > 5 µM; CLint scaled [2]: 78 mL/min/kg; solubility [3]: < 100 µg/mL; IC50 [4]: > 3 µM
Cc1cc(C)n(-c2cc(NC(=O)Cc3ccc(CN(C)C)cc3)nc(-c3ccc(C)o3)n2)n1 | 80 | 0.2 | – | –
COc1ccc(CC(=O)Nc2cc(-c3nccs3)nc(-c3ccccn3)n2)cc1 | 18 | 1 | – | –
Cc1cc(C)cc(CC(=O)Nc2cc(-n3nc(C)cc3C)nc(-c3ccccn3)n2)c1 | 186 | 3 | > 10 | CLint scaled [2]: 113 mL/min/kg
COc1ccc(CC(=O)Nc2cc(-n3nc(C)cc3C)nc(-c3ccc(C)o3)n2)cc1C | 411 | 3 | – | –
COc1ccc(CC(=O)Nc2cc(-n3cccn3)nc(-c3ccc(C)o3)n2)cc1 | 12 | 10 | – | –
Cc1cc(C)n(-c2cc(NC(=O)Cc3ccc(S(C)(=O)=O)cc3)nc(-c3ccccn3)n2)n1 | 148 | 1 | > 10 | IC50 (Adenosine receptor A2a [5]): 100 nM; CLint scaled [2]: 7 mL/min/kg; solubility [3]: 500 µg/mL (≈ 1080 µM)
COc1ccc(CC(=O)Nc2cc(-c3nccs3)nc(-c3ccc(C)o3)n2)cc1 | 12 | 6 | – | –
COc1ccc(CC(=O)Nc2cc(-n3nc(C)cc3C)nc(-c3ccccn3)n2)cc1 | 66 | 1 | 1.8 | –
Cc1cc(C)n(-c2cc(NC(=O)Cc3ccc(N(C)C)cc3)nc(-c3ccc(C)o3)n2)n1 | 162 | 2 | – | –
Cc1cc(C)n(-c2cc(NC(=O)Cc3ccc(NS(C)(=O)=O)cc3)nc(-c3ccc(C)o3)n2)n1 | 90 | 5 | – | –
CCOc1ccc(CC(=O)Nc2cc(-n3nc(C)cc3C)nc(-c3ccccn3)n2)cc1OC | 257 | 1 | 7 | CLint scaled [2]: 47 mL/min/kg
COc1ccc(CC(=O)Nc2cc(-n3nc(C)cc3C)nc(-c3ccc(C)o3)n2)cc1OC | 180 | 2 | – | –
COc1cc(CC(=O)Nc2cc(-n3nc(C)cc3C)nc(-c3ccccn3)n2)cc(OC)c1 | 477 | 1 | 1.3 | –
COc1ccc(CC(=O)Nc2cc(-n3nc(C)cc3C)nc(-c3ccc(C)o3)n2)cc1 | 61 | 4 | – | –
